Experimental data as given in PubChem BioAssay.
A number with no mark means an inactive call. Inconclusive results are not listed. Calls of active or inactive are those of the source.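 Rule for the calls, unless noted: active = cell viability at or below a set limit in both duplicate runs, the limit being the all-compound median minus 4 SD (cut at about 23% in these data, passing the limit was not always enough); inconclusive = no clear call, values can overlap the other calls; inactive = the rest.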

What was measured:
[1] = OD615 S. cerevisiae growth inhibition, permissive medium, pilot counter-assay, permissive growth control for S. cerevisiae lifespan shortening project (AID 705;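 active = growth inhibition above 25% in both replicates, a cutoff set 3 SD above the mean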); details: OD615, 24 h, at 10 µM, hits give high values
In short: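 System: S. cerevisiae with engineered DeaD lifespan system / Measured by: absorbance (optical density) at 615 nm / Read-out: reduction in yeast growth (OD615) / Times: 4 h cell pre-growth, 24 h exposure at 30 °C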

[2] = Restrictive medium S. cerevisiae growth inhibition, OD615, pilot screen of yeast lifespan reduction project, restrictive growth control (AID 706;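 active = growth inhibition above a set limit, 3 SD over mean compound inhibition, in both replicates, cut at about 43% in these data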;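 note: modified DeaD lifespan yeast strain shifted to restrictive glucose medium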); details: OD615, 48 h, at 10 µM, hits give high values
In short: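 System: Engineered S. cerevisiae DeaD strain | Buffer or medium: Glucose-based CSMM-D restrictive medium | Schedule: 4 h pre-incubation, 48 h exposure at 30 °C | Technique: Optical density at 615 nm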

[3] = viability gain of MRP-1-high H69AR cells under doxorubicin, pilot screen, MRP-1 activator project, CellTiter-Glo, duplicate (AID 807;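 active = viability increase at or above a cutoff of the median across tested compounds plus 3 SD, cut at about 8.5% in these data, passing the limit was not always enough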;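 note: compound pretreatment 18-22 h then 72 h combined with doxorubicin; 0% = doxorubicin alone and 100% = vehicle without doxorubicin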); details: H69AR viability with doxorubicin, CellTiter-Glo luminescence; at 10 µM; hits give high values
[4] = growth suppression of beta-catenin knockout HCT116, pilot screen, human colon tumor cells (AID 823); details: CellTiter-Glo, 60 h, at 10 µM, hits give low values;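 note: 0% = wells killed by 20 µM Hyamine and 100% = untreated DMSO cell wells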
[5] = growth suppression of PTEN-deleted HCT116, pilot screen, cell-based, HCT116 clonal line, CellTiter-Glo (AID 824;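 active = viability at or below 27.92% in each of two runs, the all-compound median minus 4 SD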;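 note: 0% = 20 µM Hyamine control and 100% = vehicle cell control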); details: 60 h, at 10 µM, hits give low values
[6] = inhibitors of the yeast RAM network, pilot screen, dse1pr::URA3 reporter, 5-FOA selection (AID 869;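 active = inhibition over a set limit, the all-compound mean plus 3 SD, in both replicate runs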;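 note: 0% = DMSO wells with no growth and 100% = 10 µM 1-NA-PP1 with full growth; RAM network block rescues cells from 5-FOA so hits raise OD615 growth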); details: S. cerevisiae dse1pr::URA3 5-FOA growth, OD615, 2 d; at 10 µM; hits give high values; strain carries analog-sensitive mutant Cbk1 kinase
[7] = RAM signaling pathway blockade in yeast – S. cerevisiae, Pdr1DBD-CYC8 efflux-inhibited sensitized strain, primary screen (AID 1298;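 active = RAM network inhibition above 8.4% in each of two replicates, 3 SD over the compound average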;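 note: 0% = DMSO untreated cells without growth and 100% = 10 µM 1-NA-PP1 full growth; higher means more yeast growth rescued from 5-FOA killing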); details: S. cerevisiae cbk1-as DSE1-URA3 strain, 5-FOA growth OD615, 2 d; at 50 µM; hits give high values

Structure (SMILES)	growth inhibition [1] [%]	growth inhibition [2] [%]	viability increase [3] [%]	viability [4] [%]	viability [5] [%]	inhibition [6]	RAM network inhibition [7] [%]
O=C(c1ccccc1)N1CCn2c(nc3ccccc32)C1	3.33	2.58	-0.73	98.2	98.2	0.5%	6.85
CCN(CC)S(=O)(=O)c1ccc(Cl)c(C(=O)NC2CCCC2)c1	-6.5	-7.35	0.17	92.9	97.1	0.145%	3.38
COCC(=O)NCCc1nc2ccccc2[nH]1	-0.385	1.45	-2.27	98.7	99.1	-0.325%	0.89
CCN(CCN(C)C)C(=O)Cn1ncc2c1-c1cc(C)ccc1OC2	-11	-0.185	-0.91	94.8	102	2.43%	2.3
O=C(NC1=NCCS1)c1csc2ccccc12	-9.29	27.3	-3.86	74	79	1.16%	1.26
CCCc1cc(C(=O)Nc2cccc(Cl)c2)no1	-7.36	-1.01	0.77	102	97.7	1.44%	-1.31
CCCCn1c(CCNC(=O)CC)nc2ccccc21	-8.93	-5.17	-1.11	98.8	101	1.86%	5.26
Cn1c(C(=O)NCCCN2CCOCC2)cc2c(=O)n(C)c3ccccc3c21	0.23	-0.345	-4.09	100	91.5	1.67%	-0.72
Cc1nc2ccccc2c2oc(C(=O)NCCN3CCN(C)CC3)cc12	-12.1	-15.1	-1.69	89.4	98.8	1.64%	3.28
CN(C)c1nc(N)nc(N(c2ccccc2)c2ccccc2)n1	-12.3	-28.1	-2.5	93.6	90.8	-0.635%	2.96
O=C(NC1CCCCCCC1)c1ccc(CNc2c(N3CCOCC3)c(=O)c2=O)cc1	1.56	8.42	0.25	100	95.6	0.71%	0.92
CCOc1ccc(N(C(C)C(=O)Nc2ccc(OC)cc2)S(C)(=O)=O)cc1 (stereo unspecified)	-10.2	-1.65	0.78	103	90.2	1%	3.17
COc1ccc(C)cc1NC(=O)CN(c1ccccc1F)S(C)(=O)=O	-8.48	-0.695	-1.51	94.6	103	-0.63%	0.32
Clc1ccc(OCc2nnc(-c3ccccc3Br)o2)c(Cl)c1	-11.4	-17	-0.17	95.9	89.3	6% (active)	14
CCC(C)Sc1nnc(Cc2cc(=O)[nH]c(=O)[nH]2)n1-c1ccc(F)cc1 (stereo unspecified)	-0.665	15.2	-1.78	97.1	100	0.605%	-1.47
Brc1ccc(-c2noc(COc3ccc4c(c3)CCC4)n2)o1	-10.2	-11.6	2.86	95.8	105	1.22%	4.46
CCOc1cccc(C2c3c(oc4ccccc4c3=O)C(=O)N2c2ccccn2)c1 (stereo unspecified)	-1.86	-9.72	-2.2	95.6	93.9	0%	2.56
N#Cc1ccc(Oc2cccnc2)cc1C#N	-13.5	-20.4	-0.76	100	97.5	1.49%	2.79
COc1cccc(N2C(=O)Nc3ccccc3C2(O)C(=O)NCc2ccc3c(c2)OCO3)c1 (stereo unspecified)	-11.5	-8.59	-0.4	95.9	99.7	0.51%	9.22
COc1ccc(C(=O)NCC(c2cccnc2)N2CCN(c3ccccc3OC)CC2)cc1OC (stereo unspecified)	-7.95	-2.41	-3.05	89.4	91	1.16%	2.21
O=C(COC(=O)c1ccc(S(=O)(=O)N2CCOCC2)cc1)NC1CCCCCC1	-5.28	-3.04	0.74	101	105	1.42%	3.1
CC(c1ccccc1)C1C(C#N)=C(N)OC2=C1C(=O)CCC2 (stereo unspecified)	-19	-12.4	-0.93	88	91.3	3.24%	1.95
CC1(C(=O)NC2CCCCC2)CCC(=O)N1Cc1cccnc1 (stereo unspecified)	-8.59	-7.4	-0.54	102	104	0.95%	0.89
Cc1oc(-c2ccccc2F)nc1CS(=O)CC(=O)NCc1ccc2c(c1)OCO2 (stereo unspecified)	-13.9	2.87	-1.41	94.2	89.3	2%	7.13

Structure (SMILES)	growth inhibition [1] [%]	growth inhibition [2] [%]	viability increase [3] [%]	viability [4] [%]	viability [5] [%]	inhibition [6]	RAM network inhibition [7] [%]
CCOC(=O)N1CCN(C(=O)C(NC(=O)C2CCC(C)CC2)C(C)C)CC1 (stereo unspecified)	10.9	7.68	-0.76	101	99.9	-0.215%	-0.98
O=c1c2cc(-c3ccccc3)sc2ncn1/N=C/c1ccco1	-7.51	0.525	-2.49	96.6	82	1.5%	5.9
CCOC(=O)C1CCN(C(c2ccc(OC)c(OC)c2)c2sc3nc(C)nn3c2O)CC1 (stereo unspecified)	-3.62	9.57	-2.25	95.4	96.1	-0.01%	-0.97
CCOc1ccc(-c2nc(CSCC(=O)N3CCN(C(=O)c4ccco4)CC3)c(C)o2)cc1	-0.515	26	-2.43	81.9	90.4	0.525%	10.9
CCOC(=O)Cn1c(=O)oc2cc(S(=O)(=O)N3CCCC(C(=O)OCC)C3)ccc21 (stereo unspecified)	-2.33	-20.5	-1.74	95.4	90.7	0.87%	1.99
CCOC(=O)N1CCN(C(=O)c2cnn3ccccc23)CC1	-9.02	-2.02	-1.3	103	100	4.82%	-1.68
CCOC(=O)c1[nH]c(=O)[nH]c1COC(=O)c1cc2ccccc2o1	-14.6	-12.6	-1.09	92.6	105	-0.22%	2.38
O=C(CN(C1CCCCC1)S(=O)(=O)c1ccc(F)cc1)NCCCO	-6.21	2.23	-0.51	103	98.1	1.75%	1.27
COc1ccc(Br)cc1S(=O)(=O)N1CCN=C1C	-0.525	-18.3	-1.79	91.1	83.4	0.79%	-0.12
CC1CCCN(c2ncnc3c2cnn3-c2ccc(Cl)cc2)C1 (stereo unspecified)	-6.17	-16.3	0.48	76	79.3	-1.04%	4.37
CCC(Sc1nncn1C)C(=O)Nc1nnc(-c2ccc(Cl)cc2)s1 (stereo unspecified)	5.38	32.9	-2.63	94.1	93.5	0.955%	4.37
O=C(CSc1nc2c(c(=O)n1-c1ccc(Br)cc1)SCC2)NCC1CCCO1 (stereo unspecified)	-11.1	-8.53	-1.02	97.9	101	1.69%	2.63
CCN(CC)S(=O)(=O)c1ccc(NC2c3ccccc3C(=O)N2Cc2ccc3c(c2)OCO3)cc1 (stereo unspecified)	1.96	-8.94	-2.84	92.9	93	-0.09%	5.92
CCOc1cc(C(=O)NCCN2CCOCC2)cc(OCC)c1OCC	-5.59	-3.11	-3.76	91.3	96.4	-0.045%	2.61
CCc1ccc(S(=O)(=O)NCc2csc(-c3cccnc3)n2)s1	-13.1	1.16	-0.39	103	101	2.68%	2.28
Cc1ccc(C)c(N(C)S(=O)(=O)c2cccc3nsnc23)c1	-6.8	-6.89	-3.51	79.5	75.5	0.92%	7.63
Cc1nnc(NC(=O)CSc2cn(Cc3ccccc3)c3ccccc23)s1	-8.99	-0.275	-2.83	82.2	81.2	2.86%	2.77
COCc1cc(=O)n2c(-c3ccc(C)cc3)n[nH]c2n1	-9.25	6.96	-0.72	95.8	92.1	2.2%	1.28
CC1CCc2nn(CC(=O)NC3CCCC3)cc2C1 (stereo unspecified)	0.6	10.9	-1.14	105	92.9	0.925%	0.63
CCN(CC)C(=O)Cn1c(=O)n(-c2ccccc2)c(=O)n1CC(=O)N(CC)CC	-4.64	2.5	-1.25	103	97.4	1.29%	1.08
CC(=O)Oc1cccc(N2C(=O)C3CC=C(Cl)CC3C2=O)c1 (stereo unspecified)	-5.15	-22.9	-0.7	89.6	87.9	2.81%	1.87
Cc1cc(C)c2c(CC(=O)O)coc2c1	-5.72	10.2	0.24	93.9	105	2.03%	0.98
COc1ccc(NC(=O)Nc2ccc3c(c2)N(C)C(=O)CS3)cc1OC	-18.9	-18.2	-4.94	88	75.9	2.05%	5.75
CC1=C(C(=O)OC(C)C)C(c2cccnc2)n2ncnc2N1 (stereo unspecified)	-6.7	-11	0.27	101	100	0.07%	5.02
